Results reported in ChEMBL document CHEMBL1145257, “Synthesis and antibacterial activity of hydrolytically stable (-)-epicatechin gallate analogues for the modulation of beta-lactam resistance in Staphylococcus aureus” (2005).
Values after ≈ are worked out from the molar mass of the structure shown.

How the values were obtained:
Format in all cases: functional
Staphylococcus aureus [1] = test: Minimum inhibitory concentration against methicillin resistant Staphylococcus aureus strain EMRSA 15
In short: (§1)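 Intrinsic activity by broth microdilution. Inoculum about 10⁴ cfu per well in Mueller-Hinton broth with 2% w/v NaCl, doubling dilutions of compound. MIC read after 24 h at 35 °C. S. aureus ATCC29213 served as standard strain.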

Staphylococcus aureus [2] = test: Minimum inhibitory concentration against methicillin resistant Staphylococcus aureus strain EMRSA 16; in short: as §1
Staphylococcus aureus [3] = test: Minimum inhibitory concentration against methicillin resistant Staphylococcus aureus strain BB 568; in short: as §1
Staphylococcus aureus [4] = test: Minimum inhibitory concentration against methicillin resistant Staphylococcus aureus strain BB 568 in combination with oxacillin; Experiment 1
In short: (§2)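 Oxacillin MIC measured with test compound held at a fixed 25 mg/L, using doubling dilutions of oxacillin. Broth microdilution with about 10⁴ cfu per well in Mueller-Hinton broth plus 2% w/v NaCl. MIC read after 24 h at 35 °C. S. aureus ATCC29213 served as standard. Two separate experiments reported.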

Staphylococcus aureus [5] = test: Minimum inhibitory concentration against methicillin resistant Staphylococcus aureus strain EMRSA 15 in combination with oxacillin; in short: as §2
Staphylococcus aureus [6] = test: Minimum inhibitory concentration against methicillin resistant Staphylococcus aureus strain EMRSA 16 in combination with oxacillin; in short: as §2
Staphylococcus aureus [7] = test: Minimum inhibitory concentration against methicillin resistant Staphylococcus aureus strain BB 568 in combination with oxacillin; Experiment 2; in short: as §2
Staphylococcus aureus [8] = test: Minimum inhibitory concentration against methicillin resistant Staphylococcus aureus strain BB 568 in combination with oxacillin; in short: as §2
Staphylococcus aureus [9] = test: Minimum inhibitory concentration against methicillin resistant Staphylococcus aureus strain EMRSA 15 in combination with oxacillin; Experiment 1; in short: as §2
Staphylococcus aureus [10] = test: Minimum inhibitory concentration against methicillin resistant Staphylococcus aureus strain EMRSA 16 in combination with oxacillin; Experiment 2; in short: as §2
Staphylococcus aureus [11] = test: Minimum inhibitory concentration against methicillin resistant Staphylococcus aureus strain EMRSA 15 in combination with oxacillin; Experiment 2; in short: as §2
Staphylococcus aureus [12] = test: Minimum inhibitory concentration against methicillin resistant Staphylococcus aureus strain EMRSA 16 in combination with oxacillin; Experiment 1; in short: as §2

Row | Structure (SMILES) | MIC (Staphylococcus aureus [1]) [µg/mL] | MIC (Staphylococcus aureus [2]) [µg/mL] | MIC (Staphylococcus aureus [3]) [µg/mL] | MIC (Staphylococcus aureus [4]) [µg/mL] | MIC (Staphylococcus aureus [5]) [µg/mL] | MIC (Staphylococcus aureus [6]) [µg/mL] | MIC (Staphylococcus aureus [7]) [µg/mL] | MIC (Staphylococcus aureus [8]) [µg/mL] | MIC (Staphylococcus aureus [9]) [µg/mL] | MIC (Staphylococcus aureus [10]) [µg/mL] | MIC (Staphylococcus aureus [11]) [µg/mL] | MIC (Staphylococcus aureus [12]) [µg/mL]
1 | Cc1onc(-c2ccccc2)c1C(=O)N[C@@H]1C(=O)N2[C@@H]1SC(C)(C)[C@@H]2C(=O)O [OXACILLIN] | 32 (≈ 79.7 µM) | 512 (≈ 1280 µM) | 256 (≈ 638 µM) |  |  |  |  |  |  |  |  | 
2 | O=C(N[C@@H]1Cc2c(O)cc(O)cc2O[C@@H]1c1ccc(O)c(O)c1)c1cc(O)c(O)c(O)c1 | 256 (≈ 580 µM) | 128 (≈ 290 µM) | 256 (≈ 580 µM) | 4 | ≤ 0.5 | 1 | 8 |  |  |  |  | 
3 | O=C(N[C@H]1Cc2c(O)cc(O)cc2O[C@@H]1c1ccc(O)c(O)c1)c1cc(O)c(O)c(O)c1 | 256 (≈ 580 µM) | 128 (≈ 290 µM) | 256 (≈ 580 µM) |  |  |  |  | 64 | 2 | 512 | 4 | 256
